pIC50: −log10 of the molar value. Activity calls are given as the source filed them. The calls are words filed in the database; no cut-off is given here.
Tests used:
[1] = system: Liver; test: Intrinsic clearance in human liver microsomes in presence of NADPH by LC-MS/MS analysis; format: ADME, microsome
[2] = system: Mus musculus; test: Elimination half life in athymic nude mouse at 300 ug, iv after 2 hrs by LC-MS analysis; format: ADME, organism-based; conditions: in vivo
Method in brief: (§1)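 Female athymic nude mice, 6–7 weeks old, got a 300 µg IV tail-vein bolus. Plasma was taken from 3–5 mice per time point (pre-dose, end of infusion, 0.25, 0.5, 1, 2 h), ethyl acetate-extracted and quantified by LC-MS against weighted (1/X2) calibration curves. Noncompartmental analysis: Cmax by inspection, t1/2 from the last two log points, AUC by linear trapezoid extrapolated to infinity, CL = dose/AUC.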

[3] = system: Mus musculus; test: AUC in athymic nude mouse at 300 ug, iv after 2 hrs by LC-MS analysis; format: ADME, organism-based; set-up: dose 300 ug, time < 2 hr, route intravenous; conditions: in vivo; method in brief: as §1
[4] = system: Mus musculus; test: Toxicity in athymic nude mouse xenografted with human SCC4 cells assessed as weight loss at 40 ug administered intratumorally on day 0 and day 3 measured up to 2 weeks; conditions: in vivo, other, 336 h
Method in brief: (§2)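 SCC-4 cells (1 × 10^6) were implanted subcutaneously in the rear flank of 6–7 week old female athymic nude mice. At an average tumor volume of 200 mm3, mice were grouped. Tumors were injected on days 0 and 3 with drug in 100 µL PBS containing 8% ethanol, or vehicle, under isoflurane. Mice were monitored for weight loss and toxicity; tumors were measured with calipers every 2–4 days.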

[5] = system: SCC-4; test: Antitumor activity against human SCC4 cells xenografted in athymic nude mouse assessed as tumor growth inhibition at 40 ug administered intratumorally on day 0 and day 3 measured up to 2 weeks; format: functional, cell-based
Method in brief: (§3)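 Female athymic nude mice, 6–7 weeks old, received 1 × 10^6 SCC-4 cells subcutaneously in the rear flank. Treatment began when tumors averaged 200 mm3. Under isoflurane, tumors were injected directly on days 0 and 3 with drug in 100 µL PBS with final 8% ethanol, or with vehicle only; the total dose was split between the two days. Calipers were read every 2–4 days and volume taken as width × length × height. Body weight and toxicity were monitored. Groups were compared over 17 days by two-way ANOVA with Tukey post-hoc; time for tumors to reach 1,500 mm3 was also tracked.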

[6] = system: Liver; test: Half life in human liver microsomes in presence of NADPH by LC-MS/MS analysis; format: ADME, microsome
[7] = system: MDA-MB-435; test: Antiproliferative activity against human MDA-MB-435 cells assessed as cell growth inhibition in presence of 1% FBS by sulforhodamine B assay; format: functional
Method in brief: (§4)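 MDA-MB-435 cells, normally kept in IMEM with 10% FBS and gentamicin, were exposed to concentration-response series in medium holding 0.1%, 1% or 10% serum. Growth was measured by sulforhodamine B staining. Cell density at the time of drug addition marked the line between antiproliferative and cytotoxic effect. GI50 was taken from the curves. Three independent experiments were run, each concentration in triplicate, reported as mean ± SEM.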

[8] = system: MDA-MB-435; test: Antiproliferative activity against human MDA-MB-435 cells assessed as cell growth inhibition in presence of 0.1% FBS by sulforhodamine B assay; format: functional; method in brief: as §4
[9] = system: SCC-4; test: Antitumor activity against human SCC4 cells xenografted in athymic nude mouse assessed as tumor burden at 80 ug administered intratumorally on day 0 and day 3 measured on day 10 post dose; format: functional; method in brief: as §3
[10] = system: MDA-MB-435; test: Ratio of GI50 for human MDA-MB-435 cells in presence of 10% FBS to GI50 for human MDA-MB-435 cells in presence of 0.1% FBS; format: functional
Method in brief: (§5)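 MDA-MB-435 human melanoma cells were kept in IMEM with 10% FBS. They were tested across a concentration range in 0.1, 1 or 10% serum using sulforhodamine B, with cell density at drug addition as the cytotoxicity baseline. GI50 in 1% or 10% serum was divided by GI50 in 0.1% serum. Three independent experiments, each concentration in triplicate.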

[11] = system: Mus musculus; test: Cmax in athymic nude mouse at 300 ug, iv after 2 hrs by LC-MS analysis; format: ADME, organism-based; set-up: dose 300 ug, route intravenous; conditions: in vivo; method in brief: as §1
[12] = system: Liver; test: Half life in human liver microsomes in absence of NADPH by LC-MS/MS analysis; format: ADME, microsome
[13] = system: HeLa; test: Antiproliferative activity against human HeLa cells after 48 hrs by SRB assay; format: functional, cell-based
[14] = system: MDA-MB-435; test: Antiproliferative activity against human MDA-MB-435 cells assessed as cell growth inhibition in presence of 10% FBS by sulforhodamine B assay; format: functional; method in brief: as §4
[15] = system: Mus musculus; test: Clearance in athymic nude mouse at 300 ug, iv after 2 hrs by LC-MS analysis; format: ADME, organism-based; conditions: in vivo; method in brief: as §1
[16] = system: MDA-MB-435; test: Ratio of GI50 for human MDA-MB-435 cells in presence of 1% FBS to GI50 for human MDA-MB-435 cells in presence of 0.1% FBS; format: functional; method in brief: as §5
[17] = system: SCC-4; test: Antitumor activity against human SCC4 cells xenografted in athymic nude mouse assessed as reduction in tumor burden at 80 ug administered intratumorally on day 0 and day 3 measured on day 51 post dose; format: functional, cell-based; method in brief: as §3
[18] = system: MDA-MB-435; test: Antiproliferative activity against human MDA-MB-435 cells assessed as cell growth inhibition at 1 nM in presence of 1% FBS by sulforhodamine B assay relative to control; conditions: MDA-MB-435, read-out: GI
[19] = system: MDA-MB-435; test: Antiproliferative activity against human MDA-MB-435 cells assessed as cell growth inhibition at 1 nM in presence of 0.1% FBS by sulforhodamine B assay relative to control; conditions: MDA-MB-435, read-out: GI
[20] = system: MDA-MB-435; test: Antiproliferative activity against human MDA-MB-435 cells assessed as cell growth inhibition at 1 nM in presence of 10% FBS by sulforhodamine B assay relative to control; conditions: MDA-MB-435, read-out: GI
[21] = system: Mus musculus; test: Toxicity against athymic nude mouse xenografted with human SCC4 cells assessed as weight loss at 40 ug administered intratumorally on day 0 and day 3 measured up to day 17 post dose; conditions: in vivo, other; method in brief: as §2
[22] = system: Plasma; test: Drug uptake in athymic nude mouse plasma at 300 ug, iv after 2 hrs by LC-MS analysis; format: ADME, organism-based; conditions: in vivo; method in brief: as §1
[23] = system: SCC-4; test: Antitumor activity against human SCC4 cells xenografted in athymic nude mouse assessed as tumor growth inhibition administered intratumorally on day 0 and day 3 measured up to day 17 post dose; format: functional, cell-based; method in brief: as §3
[24] = system: Liver; test: Intrinsic clearance in human liver microsomes in absence of NADPH by LC-MS/MS analysis; format: ADME, microsome
[25] = system: SCC-4; test: Antitumor activity against human SCC4 cells xenografted in athymic nude mouse assessed as tumor growth inhibition at 40 to 80 ug administered intratumorally on day 0 and day 3 measured on day 17 post dose; format: functional, cell-based; method in brief: as §3
[26] = system: SCC-4; test: Antitumor activity against human SCC4 cells xenografted in athymic nude mouse assessed as tumor growth inhibition at 20 ug administered intratumorally on day 0 and day 3 measured every 2 to 4 days up to 2 weeks; format: functional, cell-based; method in brief: as §3
[27] = system: SCC-4; test: Antitumor activity against human SCC4 cells xenografted in athymic nude mouse assessed as tumor growth inhibition at 40 to 80 ug administered intratumorally on day 0 and day 3 measured on day 14 post dose; format: functional, cell-based; method in brief: as §3

SMILES | CLH [1] [µL/min/mg] | beta t1/2 [2] [h] | AUC [3] [ng·h/mL] | t1/2 [6] [h] | GI50 [7] [nM] | GI50 [8] [nM] | Activity [9] [mm3] | RatioGI50 [10] | Cmax [11] [ng/mL] | t1/2 [12] [h] | pIC50 [13] | GI50 [14] [nM] | CL [15] [mL/h] | RatioGI50 [16] | further results
CC(=O)O[C@@H]1[C@H]2[C@H]3[C@H]([C@H](OC(C)=O)[C@H](OC(C)=O)[C@]2(C)[C@H]2[C@H](C)[C@H]4O[C@]45OC(=O)[C@@](C)(O)[C@]5(C)[C@H]12)[C@]1(C)[C@H](C[C@@H]2O[C@@H]2[C@@H]1OC(C)=O)C(=O)[C@@H]3O | 8.3 | 0.733 | 1300 | 1.38 | 30 | 25 | <1500 | 1.9 | 8600 | > 4 | 7.62 | 47 | 240 | 1.2 | Activity [4]: Non-Toxic; TGI [5]: Active; Activity [17]: Active
CC(=O)O[C@H]1C(=O)[C@@]2(C)[C@H]([C@H](OC(=O)c3ccccc3)[C@]3(O)C[C@H](OC(=O)[C@H](O)[C@@H](NC(=O)c4ccccc4)c4ccccc4)C(C)=C1C3(C)C)[C@]1(OC(C)=O)CO[C@@H]1C[C@@H]2O [PACLITAXEL] | – | – | – | – | 1.9 | 1 | – | – | – | – | – | 3.4 | – | – | inhibition of growth at 0.001 µM [18]: 27%; inhibition of growth at 0.001 µM [19]: 54%; inhibition of growth at 0.001 µM [20]: 9%
CC(=O)CC(c1ccccc1)c1c(O)c2ccccc2oc1=O (stereo not given) [WARFARIN] | 0 | – | – | – | – | – | – | – | – | – | – | – | – | – | –
CC(=O)O[C@H]1[C@H]2[C@H]([C@@H]3[C@@H](O)[C@@H]4[C@H]([C@H](C)[C@H]5O[C@]56OC(=O)[C@@](C)(O)[C@]46C)[C@@]3(C)[C@H]1OC(C)=O)[C@@H](O)C(=O)[C@H]1C[C@@H]3O[C@@H]3[C@H](OC(C)=O)[C@]21C | 15 | 0.135 | 3500 | 0.783 | 7 | 6 | <1500 | 1.5 | 19000 | > 4 | 8.40 | 9 | 85 | 1.2 | Activity [21]: Non-Toxic; Drug uptake [22]: Not Active; TGI [23]: Dose-dependent effect; CLH [24]: 300 µL/min/mg; TGI [25]: Active; TGI [26]: inactive; TGI [27]: Active
